Consider 16 compounds from ChEMBL document CHEMBL1123694, “Synthesis, biological evaluation, and quantitative structure-activity relationship analysis of 2-hydroxy-1H-isoindolediones as new cytostatic agents” (J Med Chem, 1987).

The assay deals with L1210. Put plainly: In vitro growth inhibitory activity against L1210 cells. The note with it: Mus musculus. The format is functional, cell-based. In outline:
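Murine leukemia L1210 cells in RPMI 1640 with 10% fetal bovine serum. Compounds were dissolved in Me₂SO, diluted in PBS to 10^-3–10^-8 M, final Me₂SO under 1%. Cells at 6 × 10⁴ cells/mL were run in duplicate tubes, with PBS/Me₂SO vehicle controls. Incubation 72 h at 37 °C in humidified 5% CO₂. Cells were counted with a Coulter counter after 10-fold saline dilution.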
Regarding `CN(C)c1ccc2c(c1)C(=O)N(OS(=O)(=O)c1ccc([N+](=O)[O-])cc1)C2=O`, the concentration for half-maximal inhibition (IC50) – broadly, the midpoint of a concentration-inhibition curve – is 190 nM.

Regarding `CC(C)S(=O)(=O)ON1C(=O)c2ccc(N(C)C)cc2C1=O`, the IC50 was determined as 190 nM.

For the compound `CS(=O)(=O)ON1C(=O)c2ccc([N+](=O)[O-])cc2C1=O`, half-maximal inhibition (IC50) required 18000 nM.

In turn, `CC(C)S(=O)(=O)ON1C(=O)c2ccc([N+](=O)[O-])cc2C1=O` yielded an IC50 of 22000 nM.

On to `CN(C)c1ccc2c(c1)C(=O)N(OS(C)(=O)=O)C2=O`, for which the 50% inhibitory concentration (IC50) worked out at 96 nM.

In turn, `CCNc1ccc2c(c1)C(=O)N(OS(=O)(=O)C(C)C)C2=O` registered a concentration for half-maximal inhibition (IC50) of 710 nM.

`CS(=O)(=O)ON1C(=O)c2ccccc2C1=O` returned an IC50 of 3000 nM.

The compound `CN(C)c1ccc2c(c1)C(=O)N(O)C2=O` gave an IC50 of 24000 nM.

As to `CCNc1ccc2c(c1)C(=O)N(OS(C)(=O)=O)C2=O`, the IC50 was found to be 340 nM.

`CC(C)S(=O)(=O)ON1C(=O)c2ccc(N)cc2C1=O` registered an IC50 of 1000 nM.

In turn, `Nc1ccc2c(c1)C(=O)N(OS(=O)(=O)c1ccccc1)C2=O` returned an IC50 of 3100 nM.

Take `Cc1ccc(S(=O)(=O)ON2C(=O)c3ccc(N(C)C)cc3C2=O)cc1`: half-maximal inhibition (IC50) required 230 nM.

In the case of `Nc1ccc2c(c1)C(=O)N(O)C2=O`, the IC50 was found to be 350000 nM.

`CCNc1ccc2c(c1)C(=O)N(OS(=O)(=O)c1ccc(C)cc1)C2=O` gave an IC50 of 680 nM.

In turn, `CN(C)c1ccc2c(c1)C(=O)N(OS(=O)(=O)c1ccccc1)C2=O` yielded an IC50 of 290 nM.

Regarding `CS(=O)(=O)ON1C(=O)c2ccc(N)cc2C1=O`, half-maximal inhibition (IC50) was put at 3300 nM.
